The record followed here is ChEMBL document CHEMBL1143106, “Synthesis, SAR, and antibacterial activity of novel oxazolidinone analogues possessing urea functionality” (2008).

Molecules are shown by their SMILES. In brackets after ≈: the same amount, converted by molar mass.

Holding throughout (assay type): functional
Experiment [1] deals with Staphylococcus aureus. The experiment in a line: Antimicrobial activity against Staphylococcus aureus ATCC 29213.
Experiment [2] has as its system Staphylococcus aureus. The experiment in a line: Antimicrobial activity against methicillin-resistant Staphylococcus aureus ATCC 33591.
Experiment [3] concerns Staphylococcus aureus. The experiment can be described thus: Antimicrobial activity against Staphylococcus aureus.
Experiment [4] deals with Enterococcus faecalis. The experiment in a line: Antimicrobial activity against vancomycin-sensitive Enterococcus faecalis ATCC 29212.
For experiment [5], the system named is Enterococcus faecalis. The experiment can be described thus: Antimicrobial activity against vancomycin-resistant Enterococcus faecalis NCTC-12201.
Experiment [6] concerns Enterococcus faecium. The experiment in a line: Antimicrobial activity against vancomycin-resistant Enterococcus faecium ATCC 12202.
Experiment [7] has as its system Enterococcus faecium. The experiment in a line: Antimicrobial activity against vancomycin-resistant Enterococcus faecium ATCC 12202 infected in po dosed mouse. The method in brief: (§1)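 Mice with systemic infection; dosing was oral (po line) or subcutaneous (sc line); ED50 reported in mg/kg.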
The subject of experiment [8] is Enterococcus faecium. The experiment in a line: Antimicrobial activity against vancomycin-resistant Enterococcus faecium ATCC 12202 infected in sc dosed mouse. The method in brief: as §1

As usually defined, the MIC is the least concentration at which growth counts as inhibited. On to `CC(=O)NC[C@H]1CN(c2ccc(N3CCN(C(=O)NC4CCCC4)CC3)c(F)c2)C(=O)O1`, for which the minimal inhibitory concentration (MIC) turned out to be 8 µg/mL (≈ 17.9 µM) against Staphylococcus aureus [1]; 8 µg/mL (≈ 17.9 µM) with Staphylococcus aureus [2]; 8 µg/mL (≈ 17.9 µM) with Staphylococcus aureus [3]; 4 µg/mL (≈ 8.94 µM) against Enterococcus faecalis [4]; 4 µg/mL (≈ 8.94 µM) in the experiment on Enterococcus faecalis [5]; 4 µg/mL (≈ 8.94 µM) against Enterococcus faecium [6].
On to `COc1ccc(CNC(=O)N2CCN(c3ccc(N4C[C@H](CNC(C)=O)OC4=O)cc3F)CC2)cc1`, for which the minimum inhibitory concentration (MIC) against Staphylococcus aureus [1] turned out to be 4 µg/mL (≈ 8.01 µM); with Staphylococcus aureus [2], 2 µg/mL (≈ 4 µM); with Staphylococcus aureus [3], 2 µg/mL (≈ 4 µM); against Enterococcus faecalis [4] it was 2 µg/mL (≈ 4 µM); against Enterococcus faecalis [5], 2 µg/mL (≈ 4 µM); in the experiment with Enterococcus faecium [6] it was 2 µg/mL (≈ 4 µM).
For `CC(=O)NC[C@H]1CN(c2ccc(N3CCN(C(=O)Nc4ccccc4Cl)CC3)c(F)c2)C(=O)O1`, the MIC was 4 µg/mL (≈ 8.16 µM) with Staphylococcus aureus [1]; 2 µg/mL (≈ 4.08 µM) in the experiment with Staphylococcus aureus [2]; 2 µg/mL (≈ 4.08 µM) against Staphylococcus aureus [3]; 2 µg/mL (≈ 4.08 µM) in the experiment with Enterococcus faecalis [4]; 2 µg/mL (≈ 4.08 µM) with Enterococcus faecalis [5]; 2 µg/mL (≈ 4.08 µM) against Enterococcus faecium [6].
Consider `CNC(=O)N1CCN(c2ccc(N3C[C@H](CNC(C)=O)OC3=O)cc2F)CC1`, for which the MIC was found to be 4 µg/mL (≈ 10.2 µM) in the experiment on Staphylococcus aureus [1]; 4 µg/mL (≈ 10.2 µM) in the experiment with Staphylococcus aureus [2]; 4 µg/mL (≈ 10.2 µM) with Staphylococcus aureus [3]; 4 µg/mL (≈ 10.2 µM) against Enterococcus faecalis [4]; 2 µg/mL (≈ 5.08 µM) against Enterococcus faecalis [5]; 4 µg/mL (≈ 10.2 µM) against Enterococcus faecium [6].
As to `CC(=N)NC(=O)N1CCN(c2ccc(N3C[C@H](CNC(C)=O)OC3=O)cc2F)CC1`, the MIC in the experiment with Staphylococcus aureus [1] came to 4 µg/mL (≈ 9.51 µM); against Staphylococcus aureus [2], 4 µg/mL (≈ 9.51 µM); in the experiment on Staphylococcus aureus [3], 4 µg/mL (≈ 9.51 µM); in the experiment with Enterococcus faecalis [4], 2 µg/mL (≈ 4.76 µM); with Enterococcus faecalis [5], 2 µg/mL (≈ 4.76 µM); with Enterococcus faecium [6], 4 µg/mL (≈ 9.51 µM).
For orientation: ED50 means the dose that gives a 50% effect, or the effect in half of the subjects. Read a low ED50 as greater potency. Regarding `CC(=O)NC[C@H]1CN(c2ccc(N3CCN(C(=O)Nc4nccs4)CC3)c(F)c2)C(=O)O1`, the MIC was found to be 2 µg/mL (≈ 4.32 µM) against Staphylococcus aureus [1]; 2 µg/mL (≈ 4.32 µM) against Staphylococcus aureus [2]; 2 µg/mL (≈ 4.32 µM) against Staphylococcus aureus [3]; 1 µg/mL (≈ 2.16 µM) against Enterococcus faecalis [4]; 1 µg/mL (≈ 2.16 µM) with Enterococcus faecalis [5]; 1 µg/mL (≈ 2.16 µM) with Enterococcus faecium [6]. In the experiment with Enterococcus faecium [7], this compound yielded a 50% effective dose (ED50) of 18.4 mg/kg.
On to `CC(=O)NC[C@H]1CN(c2ccc(N3CCOCC3)c(F)c2)C(=O)O1` [LINEZOLID], for which, in the experiment with Enterococcus faecium [6], the minimal inhibitory concentration (MIC) was determined as 2 µg/mL (≈ 5.93 µM). It took a dose of 3.91 mg/kg to reach the 50% effect level with Enterococcus faecium [7] (ED50).
With `CC(=O)NC[C@H]1CN(c2ccc(N3CCN(C(=O)Nc4ccc(Cl)cc4Cl)CC3)c(F)c2)C(=O)O1`, the MIC in the experiment on Staphylococcus aureus [1] stood at 2 µg/mL (≈ 3.81 µM); against Staphylococcus aureus [2], 1 µg/mL (≈ 1.91 µM); with Staphylococcus aureus [3], 2 µg/mL (≈ 3.81 µM); against Enterococcus faecalis [4], 2 µg/mL (≈ 3.81 µM); in the experiment with Enterococcus faecalis [5], 1 µg/mL (≈ 1.91 µM); with Enterococcus faecium [6], 2 µg/mL (≈ 3.81 µM). Further, the ED50 in the experiment on Enterococcus faecium [7] is above 10 mg/kg.
For the compound `COc1ccccc1NC(=O)N1CCN(c2ccc(N3C[C@H](CNC(C)=O)OC3=O)cc2F)CC1`, the MIC against Staphylococcus aureus [1], in the experiment with Staphylococcus aureus [2], against Staphylococcus aureus [3], in the experiment on Enterococcus faecalis [4], in the experiment with Enterococcus faecalis [5] and in the experiment on Enterococcus faecium [6] was 2 µg/mL (≈ 4.12 µM) each time. The ED50 in the experiment with Enterococcus faecium [7] is 9.1 mg/kg.
For `CC(=O)NC[C@H]1CN(c2ccc(N3CCN(C(=O)NO)CC3)c(F)c2)C(=O)O1`, the MIC was found to be 4 µg/mL (≈ 10.1 µM) against Staphylococcus aureus [1]; 4 µg/mL (≈ 10.1 µM) against Staphylococcus aureus [2]; 2 µg/mL (≈ 5.06 µM) against Staphylococcus aureus [3]; 4 µg/mL (≈ 10.1 µM) against Enterococcus faecalis [4]; 2 µg/mL (≈ 5.06 µM) against Enterococcus faecalis [5]; 2 µg/mL (≈ 5.06 µM) in the experiment on Enterococcus faecium [6].
Regarding `COc1ccc(NC(=O)N2CCN(c3ccc(N4C[C@H](CNC(C)=O)OC4=O)cc3F)CC2)c(OC)c1`, the minimal inhibitory concentration (MIC) turned out to be 4 µg/mL (≈ 7.76 µM) against Staphylococcus aureus [1]; 4 µg/mL (≈ 7.76 µM) in the experiment with Staphylococcus aureus [2]; 4 µg/mL (≈ 7.76 µM) with Staphylococcus aureus [3]; 2 µg/mL (≈ 3.88 µM) against Enterococcus faecalis [4]; 2 µg/mL (≈ 3.88 µM) with Enterococcus faecalis [5]; 4 µg/mL (≈ 7.76 µM) in the experiment on Enterococcus faecium [6].
Regarding `CC(=O)NC[C@H]1CN(c2ccc(N3CCN(C(=O)Nc4cccc(F)c4)CC3)c(F)c2)C(=O)O1`, the minimum inhibitory concentration (MIC) in the experiment with Staphylococcus aureus [1] amounted to 4 µg/mL (≈ 8.45 µM); with Staphylococcus aureus [2], 2 µg/mL (≈ 4.22 µM); against Staphylococcus aureus [3], 2 µg/mL (≈ 4.22 µM); against Enterococcus faecalis [4] it was 2 µg/mL (≈ 4.22 µM); against Enterococcus faecalis [5], 1 µg/mL (≈ 2.11 µM); against Enterococcus faecium [6] it was 2 µg/mL (≈ 4.22 µM). The compound also returned a median effective dose (ED50) in the experiment with Enterococcus faecium [7] of 18.4 mg/kg.
In the case of `CC(=O)NC[C@H]1CN(c2ccc(N3CCN(C(=O)Nc4ccccn4)CC3)c(F)c2)C(=O)O1`, the MIC in the experiment with Staphylococcus aureus [1] turned out to be 2 µg/mL (≈ 4.38 µM); in the experiment with Staphylococcus aureus [2] it was 2 µg/mL (≈ 4.38 µM); against Staphylococcus aureus [3] it was 2 µg/mL (≈ 4.38 µM); against Enterococcus faecalis [4], 1 µg/mL (≈ 2.19 µM); in the experiment with Enterococcus faecalis [5], 1 µg/mL (≈ 2.19 µM); in the experiment on Enterococcus faecium [6] it was 1 µg/mL (≈ 2.19 µM).
With `CC(=O)NC[C@H]1CN(c2ccc(N3CCN(C(=O)NC4CC4)CC3)c(F)c2)C(=O)O1`, the MIC against Staphylococcus aureus [1] came to 16 µg/mL (≈ 38.1 µM); in the experiment with Staphylococcus aureus [2], 8 µg/mL (≈ 19.1 µM); against Staphylococcus aureus [3], 8 µg/mL (≈ 19.1 µM); with Enterococcus faecalis [4], 8 µg/mL (≈ 19.1 µM); in the experiment on Enterococcus faecalis [5], 4 µg/mL (≈ 9.54 µM); against Enterococcus faecium [6], 4 µg/mL (≈ 9.54 µM).
Take `CN[C@H](CC(C)C)C(=O)N[C@H]1C(=O)N[C@@H](CC(N)=O)C(=O)N[C@H]2C(=O)N[C@H]3C(=O)N[C@H](C(=O)N[C@H](C(=O)O)c4cc(O)cc(O)c4-c4cc3ccc4O)[C@H](O)c3ccc(c(Cl)c3)Oc3cc2cc(c3O[C@@H]2O[C@H](CO)[C@@H](O)[C@H](O)[C@H]2O[C@H]2C[C@](C)(N)[C@H](O)[C@H](C)O2)Oc2ccc(cc2Cl)[C@H]1O` [VANCOMYCIN]: the MIC is 2 µg/mL (≈ 1.38 µM) in the experiment on Enterococcus faecalis [4], above 32 µg/mL with Enterococcus faecalis [5] and above 32 µg/mL in the experiment on Enterococcus faecium [6]. In the experiment with Enterococcus faecium [8], this compound yielded an ED50 of 3.93 mg/kg.
Turning to `CC(=O)NC[C@H]1CN(c2ccc(N3CCN(C(=O)Nc4ccon4)CC3)c(F)c2)C(=O)O1`, the minimal inhibitory concentration (MIC) with Staphylococcus aureus [1] stood at 4 µg/mL (≈ 8.96 µM); in the experiment with Staphylococcus aureus [2] it was 4 µg/mL (≈ 8.96 µM); with Staphylococcus aureus [3], 4 µg/mL (≈ 8.96 µM); in the experiment on Enterococcus faecalis [4] it was 2 µg/mL (≈ 4.48 µM); in the experiment with Enterococcus faecalis [5], 2 µg/mL (≈ 4.48 µM); in the experiment with Enterococcus faecium [6] it was 4 µg/mL (≈ 8.96 µM).
Consider `CC(=O)NC[C@H]1CN(c2ccc(N3CCN(C(=O)Nc4ccccc4)CC3)c(F)c2)C(=O)O1`, for which the MIC is 4 µg/mL (≈ 8.78 µM) against Staphylococcus aureus [1]; 4 µg/mL (≈ 8.78 µM) with Staphylococcus aureus [2]; 2 µg/mL (≈ 4.39 µM) against Staphylococcus aureus [3]; 2 µg/mL (≈ 4.39 µM) against Enterococcus faecalis [4]; 2 µg/mL (≈ 4.39 µM) in the experiment with Enterococcus faecalis [5]; 2 µg/mL (≈ 4.39 µM) in the experiment on Enterococcus faecium [6]. For the same compound, the ED50 in the experiment with Enterococcus faecium [7] is above 10 mg/kg.
Consider `CC(=O)NC[C@H]1CN(c2ccc(N3CCN(C(=O)NC(C)=O)CC3)c(F)c2)C(=O)O1`, for which the MIC stood at 16 µg/mL (≈ 38 µM) in the experiment with Staphylococcus aureus [1]; 8 µg/mL (≈ 19 µM) in the experiment with Staphylococcus aureus [2]; 8 µg/mL (≈ 19 µM) against Staphylococcus aureus [3]; 8 µg/mL (≈ 19 µM) in the experiment on Enterococcus faecalis [4]; 4 µg/mL (≈ 9.49 µM) in the experiment on Enterococcus faecalis [5]; 4 µg/mL (≈ 9.49 µM) in the experiment with Enterococcus faecium [6].
For the compound `CC(=O)NC[C@H]1CN(c2ccc(N3CCN(C(=O)NC4CCCCCC4)CC3)c(F)c2)C(=O)O1`, the MIC came out at 4 µg/mL (≈ 8.41 µM) with Staphylococcus aureus [1]; 4 µg/mL (≈ 8.41 µM) against Staphylococcus aureus [2]; 4 µg/mL (≈ 8.41 µM) with Staphylococcus aureus [3]; 4 µg/mL (≈ 8.41 µM) in the experiment with Enterococcus faecalis [4]; 2 µg/mL (≈ 4.21 µM) in the experiment on Enterococcus faecalis [5]; 4 µg/mL (≈ 8.41 µM) against Enterococcus faecium [6].
On to `CC(=O)NC[C@H]1CN(c2ccc(N3CCN(C(=O)NCc4ccc(Cl)cc4)CC3)c(F)c2)C(=O)O1`, for which the MIC with Staphylococcus aureus [1] turned out to be 4 µg/mL (≈ 7.94 µM); in the experiment on Staphylococcus aureus [2], 4 µg/mL (≈ 7.94 µM); in the experiment with Staphylococcus aureus [3] it was 4 µg/mL (≈ 7.94 µM); with Enterococcus faecalis [4], 4 µg/mL (≈ 7.94 µM); against Enterococcus faecalis [5], 2 µg/mL (≈ 3.97 µM); in the experiment with Enterococcus faecium [6] it was 4 µg/mL (≈ 7.94 µM).
As to `CC(=O)NC[C@H]1CN(c2ccc(N3CCN(C(N)=O)CC3)c(F)c2)C(=O)O1`, the MIC against Staphylococcus aureus [1] stood at 4 µg/mL (≈ 10.5 µM); in the experiment on Staphylococcus aureus [2], 2 µg/mL (≈ 5.27 µM); in the experiment on Staphylococcus aureus [3] it was 2 µg/mL (≈ 5.27 µM); with Enterococcus faecalis [4] it was 2 µg/mL (≈ 5.27 µM); with Enterococcus faecalis [5], 2 µg/mL (≈ 5.27 µM); against Enterococcus faecium [6], 2 µg/mL (≈ 5.27 µM). In the experiment on Enterococcus faecium [7], this compound displayed an ED50 of 13.8 mg/kg.
